Experimental data gathered from unrelated publications.

SMILES	test	system	setting	logD
CNC(=O)[C@H](Cc1c[nH]cn1)NC(=O)CN(CCCc1ccccc1)CC(=O)OC	shake flask	PBS	2 h, pH 7.4	1.07
Cc1c(C(=O)NN2CCCCC2)nc(-c2ccc(Cl)cc2Cl)n1-c1ccc(OS(=O)(=O)CCCC(F)(F)F)cc1	shake flask	aqueous buffer	pH 7.4	5.3
COc1ccc2cc(CCC[18F])ccc2c1	shake flask	aqueous buffer	pH 7.4	2.46
COc1cc2c(cc1OC)CN(CCCCn1ccc3c(OCC[18F])cccc31)C2	shake flask	aqueous buffer	pH 7.4	2.43
Cc1c(C(=O)NC2CCC(O)CC2)nc(-c2ccc(Cl)cc2Cl)n1-c1ccc(OS(=O)(=O)CCC(F)(F)F)cc1 (stereo not drawn)	shake flask	aqueous buffer	pH 7.4	4.2
CCCCc1nc2c(N)nc3ccccc3c2n1Cc1ccc(CN)cc1	shake flask	PBS	pH 7.4	0.42
Fc1ccc(Nc2c(-c3ccccn3)nc3ccc(C4CC4)cn23)cc1	–	–	pH 7.4	2.9
O=C(O)CN(CCCc1ccccc1)CC(=O)N[C@H](CO)Cc1c[nH]cn1	shake flask	PBS	2 h, pH 7.4	-1.3
O=C(C1CCN(c2nnnn2-c2ccccc2)CC1)N1CCCc2c(Cl)cccc21	shake flask	PBS	pH 7.4	3.6
CN1CCN(c2ccc3nc(-c4ccc5nc(-c6ccc(OCCCCNC(=S)Nc7ccc(CC(CN(CCN(CC(=O)O)CC(=O)O)CC(=O)O)N(CC(=O)O)CC(=O)O)cc7)cc6)[nH]c5c4)[nH]c3c2)CC1 (stereo not drawn)	shake flask	PBS	pH 7.4	-1.4
C[C@]1(C(=O)O)CSC(c2ccc(OCCCCCCO)cc2O)=N1	shake flask	aqueous buffer	pH 7.4	0.21
Cc1c(C(=O)Nc2ccc(C(F)(F)F)nc2)nc(-c2ccc(Cl)cc2Cl)n1-c1ccc(OS(=O)(=O)CCC(F)(F)F)cc1	shake flask	aqueous buffer	pH 7.4	> 4.9
O=C(O)CN(CCCc1ccccc1)CC(=O)N[C@@H](Cc1c[nH]cn1)C(=O)NCc1ccccc1	shake flask	PBS	2 h, pH 7.4	-0.58
CN1CCN(c2ccc3nc(-c4ccc5nc(-c6ccc(OCCCC(=O)Nc7ccc(CC(CN(CCN(CC(=O)O)CC(=O)O)CC(=O)O)N(CC(=O)O)CC(=O)O)cc7)cc6)[nH]c5c4)[nH]c3c2)CC1 (stereo not drawn)	shake flask	PBS	pH 7.4	-0.5
CC(C)CN(C[C@@H](O)[C@H](Cc1ccccc1)NC(=O)O[C@H]1CO[C@H]2OCC[C@H]21)S(=O)(=O)c1ccc(N)cc1	shake flask	PBS	pH 7.4	2.84
Cc1c(C(=O)NN2CCCCC2)nc(-c2ccc(Cl)cc2Cl)n1-c1ccc(OS(=O)(=O)CCC(C)(C)C)cc1	shake flask	aqueous buffer	pH 7.4	> 5.8
CCCc1cc2c(N3CCn4c(nnc4C(F)(F)F)C3)nc(OCC[18F])nc2s1	shake flask	aqueous buffer	pH 7.4	2.06
O=C(O)C1=Cc2cc3ccc(cc4nc(cc5c(-c6ccccc6)c(C(=O)O)c(c(C(=O)O)c1n2)n5C(=O)O)C=C4)[nH]3	shake flask	aqueous buffer	pH 9	0.0277
Cc1c(C(=O)NN2CCCCC2)nc(-c2ccc(Cl)cc2Cl)n1-c1ccc(OS(=O)(=O)CCC(F)(F)F)cc1	shake flask	aqueous buffer	pH 7.4	4.9
C[C@]1(C(=O)O)CSC(c2ccc(OCC(=O)O)cc2O)=N1	shake flask	aqueous buffer	pH 7.4	-1.98
CNC(=O)[C@H](Cc1c[nH]cn1)NC(=O)CN(CCCc1ccccc1)CC(=O)O	shake flask	PBS	2 h, pH 7.4	-1.36
Cc1c(C(=O)N[C@@H]2CCCC[C@@H]2O)nc(-c2ccc(Cl)cc2Cl)n1-c1ccc(OS(=O)(=O)CCC(F)(F)F)cc1 (single isomer, unassigned)	shake flask	aqueous buffer	pH 7.4	> 4.3
CC(C)Cc1ccc(C(C)C(=O)O)cc1 (stereo not drawn)	shake flask	aqueous buffer	pH 7.5	0.94
Cc1c(C(=O)N[C@@H]2CCCC[C@@H]2N(C)C)nc(-c2ccc(Cl)cc2Cl)n1-c1ccc(OS(=O)(=O)CCC(F)(F)F)cc1 (relative stereo)	shake flask	aqueous buffer	pH 7.4	3.8
COC(=O)CN(CCCc1ccccc1)CC(=O)N[C@@H](Cc1c[nH]cn1)c1nc(C)no1	shake flask	PBS	2 h, pH 7.4	1.52
C[C@]1(C(=O)O)CSC(c2ccc(OCCCC(=O)O)cc2O)=N1	shake flask	aqueous buffer	pH 7.4	-2.21
Cc1c(C(=O)Nc2ccc(F)nc2)nc(-c2ccc(Cl)cc2Cl)n1-c1ccc(OS(=O)(=O)CCC(F)(F)F)cc1	shake flask	aqueous buffer	pH 7.4	> 4.3
